From PubChem BioAssay
NPY1 pot ag = NPY-Y1 receptor potentiators or agonists, primary screen, cell-based. Neuropeptide Y receptor type 1 (Homo sapiens), P25929. NPY-Y1 expressing cells, potentiator/agonist activation. activation, % at 3.6 µM. 0.37% of 220,000 active. AID 1304, 2008; in the data active means activation above about 33%, passing the limit was not always enough;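 further: cells stimulated with NPY at EC10 then isoproterenol at EC100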
NPY-Y1 antag = NPY-Y1 receptor antagonists, primary screen, cell-based | HEK293-CNG Y1 cells, membrane potential fluorescence; NPY at EC95, then isoproterenol | inhibition, % at 3.6 µM | 1% of 200,000 active;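 active means inhibition above the campaign mean inhibition of all tested compounds plus 3 SD, cut at about 20% in these data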
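Assay system: HEK293 Y1/CNG channel cell line; Doses: single compound dose of 3.6 µM, 0.4% DMSO; Timing: dye 3 h, compound 60 min room temperature, stimulation 45 min; Technique: Membrane-potential fluorescent dye readout; Measure: % inhibition of NPY effect.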
Tb hexokinase = Trypanosoma brucei hexokinase 1 inhibitors, primary screen, biochemical, G6PDH-coupled NADH absorbance, MLSCN library; 0.11% of 220,000 active; recombinant TbHK1, G6PDH-coupled NADH A340; inhibition, % at 10 µM;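 active means inhibition of 50% or more in the single-dose primary screen; inactive means inhibition below 50%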
m-calpain inh = inhibitors of pig calpain II, primary screen, biochemical, fluorogenic peptide substrate, 1536-well. purified calpain II, 30 min. inhibition, % at 16 µM. 0.37% of 220,000 active;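 active means inhibition above about 50%, limit read from the data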
NPY-Y2 PAM-ag = NPY-Y2 potentiators or agonists, primary screen, cell-based; cells expressing NPY-Y2, potentiator/agonist read-out; activation, % at 3.6 µM; Neuropeptide Y receptor type 2 (Homo sapiens), P49146; 0.45% of 220,000 active; in the data active means activation above about 27%;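 further: cells stimulated with NPY near EC25 plus isoproterenol at EC100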
Target sequence (P49146 whole entry, looked up): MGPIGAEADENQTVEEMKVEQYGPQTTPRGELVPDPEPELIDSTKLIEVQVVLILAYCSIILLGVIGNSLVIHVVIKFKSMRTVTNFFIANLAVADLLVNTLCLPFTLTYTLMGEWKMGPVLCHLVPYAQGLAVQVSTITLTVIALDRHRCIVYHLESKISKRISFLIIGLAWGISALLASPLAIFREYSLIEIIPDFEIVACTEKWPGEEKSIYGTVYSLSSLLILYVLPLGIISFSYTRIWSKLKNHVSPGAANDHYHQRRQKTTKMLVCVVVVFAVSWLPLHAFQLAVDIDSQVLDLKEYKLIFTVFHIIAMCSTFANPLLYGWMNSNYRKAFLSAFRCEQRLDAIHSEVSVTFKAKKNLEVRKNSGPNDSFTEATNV
NPY Y2 blocker = NPY-Y2 receptor antagonists, primary screen, cell-based | Neuropeptide Y receptor type 2 (Homo sapiens), P49146 | NPY-Y2 expressing cells, antagonist mode | inhibition, % at 2.7 µM | 0.99% of 140,000 active | AID 793, 2007; in the data active means inhibition above about 17%
NPY-Y1 antag ct = NPY-Y1 receptor antagonists, selectivity check, counter-screen for NPY-Y2 antagonist project, cell-based. shares compounds with NPY Y2 blocker. cell-based NPY-Y1 antagonism counterscreen. inhibition, % at 3.6 µM. 19% of 710 active. AID 1256, 2008; in the data active means inhibition above about 20%;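 further: cells challenged with NPY then isoproterenol with cAMP sensed through a CNG channel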
NPY2 antag conf = NPY-Y2 receptor antagonists, retest of hits, confirmation, HEK293-CNG cells, membrane potential fluorescence, triplicate; shares compounds with NPY Y2 blocker; HEK293 NPY-Y2 CNG channel; inhibition, % at 2.8 µM; 32% of 710 active; AID 1257, 2008;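 active means mean inhibition of triplicate wells above the hit cutoff set in the primary screen, cut at about 17% in these data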
Each line names hits and unclear results; the compound was inactive in the other large screens (follow-up assays come after a bar, where shown). Only some compounds are listed: those with a hit (about 2.3% of all), similar ones and a draw of the others.

CN(C)c1ccc(/C=C/c2ccncc2)cc1	none
COC(=O)c1sc(-c2ccc(Cl)cc2)cc1NC(=O)c1ccccc1C(=O)O	none (no result: NPY-Y1 antag, NPY Y2 blocker)
O=C(Nc1nc2ccccc2s1)c1cc(-c2ccco2)nc2ccccc12	NPY Y2 blocker 37.5 | NPY-Y1 antag ct 64.5 | NPY2 antag conf 88.0
O=C(NCC1CCCO1)c1nc2c(nnn2Cc2ccccc2Cl)c(=O)[nH]1 (configuration not stated)	NPY Y2 blocker 18.2 | NPY-Y1 antag ct inactive | NPY2 antag conf inactive
O=c1n(Cc2ccc(Cl)cc2)c2sc3c(c2c2ncnn12)CCCC3	NPY Y2 blocker 40.8 | NPY-Y1 antag ct 22.5 | NPY2 antag conf 31.7
Cc1cccc(N2CCN(C(=O)CCCOc3ccccc3)CC2)c1C	NPY Y2 blocker 19.2 | NPY-Y1 antag ct inactive | NPY2 antag conf inactive
O=c1[nH]c2ccc(S(=O)(=O)N3CCN(c4ccccc4F)CC3)cc2s1	NPY Y2 blocker 18.0 | NPY-Y1 antag ct inactive | NPY2 antag conf inactive
Cn1c(-c2sc3ccccc3c2Cl)n[nH]c1=S	NPY Y2 blocker 17.3 | NPY-Y1 antag ct inactive | NPY2 antag conf inactive
CCOC(=O)C1(C)NC(c2ccccc2F)C2C(=O)N(CC)C(=O)C21 (configuration not stated)	none (no result: NPY Y2 blocker)
CC1=CC(C)(C)N(S(=O)(=O)c2ccc(C)cc2)c2ccccc21	NPY Y2 blocker 20.4 | NPY-Y1 antag ct 31.1 | NPY2 antag conf 26.5
COc1ccc(-c2noc(CSc3nc4ccccc4c(=O)n3-c3ccccc3)n2)cc1	none
C/C(=N\OC(=O)c1ccc(OC(C)C)cc1)c1ccc(C)c(C)c1	NPY Y2 blocker 21.8 | NPY-Y1 antag ct inactive | NPY2 antag conf 30.2
Cc1cccc(N2CCN(C(=O)C(Cc3ccccc3)n3cccc3)CC2)c1C (configuration not stated)	NPY Y2 blocker 26.3 | NPY-Y1 antag ct inactive | NPY2 antag conf inactive
COc1ccc(Cn2c(/C=C/c3ccccc3)nc3ccccc32)cc1	NPY Y2 blocker 36.2 | NPY-Y1 antag ct inactive | NPY2 antag conf 23.8
COc1ccc(N2CCN(Cc3nc4c(c(=O)n(C)c(=O)n4C)n3Cc3cccc(C)c3)CC2)cc1	NPY Y2 blocker 24.5 | NPY-Y1 antag ct inactive | NPY2 antag conf inactive
Clc1ccccc1-c1nnc2sc(C3COc4ccccc4O3)nn12 (configuration not stated)	none
OC(CNCc1ccc(F)cc1)(c1ccccc1)c1ccc(F)cc1 (configuration not stated)	none
O=C1CSC(c2nn(-c3ccccc3)cc2-c2cc3ccccc3oc2=O)N1Cc1ccco1 (configuration not stated)	NPY Y2 blocker 18.1 | NPY-Y1 antag ct inactive | NPY2 antag conf inactive
COC(=O)c1ccc2c(=O)n(CC3CCCO3)c(SCC(=O)Nc3ccc(OC)cc3OC)nc2c1 (configuration not stated)	none (no result: NPY-Y1 antag, NPY Y2 blocker)
CCC1Oc2ccc(C)cc2N(CC(=O)NCCC2=CCCCC2)C1=O (configuration not stated)	NPY Y2 blocker 19.1 | NPY-Y1 antag ct inactive | NPY2 antag conf inactive
COc1ccc(C(CC(=O)O)NC(=O)c2ccccc2)cc1OC (configuration not stated)	none
O=C(Nc1ccc(F)cc1F)c1ccc(COc2c(F)c(F)cc(F)c2F)o1	NPY Y2 blocker 17.6 | NPY-Y1 antag ct inactive | NPY2 antag conf inactive
Cc1ccc(SCc2nc3ccccc3n2CC(=O)Nc2c(C)cccc2C)cc1	NPY Y2 blocker 19.0 | NPY-Y1 antag ct inactive | NPY2 antag conf inactive
Cc1cccc(-n2c(SCc3ccc([N+](=O)[O-])cc3)nnc2-c2c[nH]c3ccccc23)c1	none (no result: NPY Y2 blocker)
CC1CCN(c2ccccc2NC(=S)NC(=O)c2cccs2)CC1	NPY Y2 blocker 21.0 | NPY-Y1 antag ct 20.1 | NPY2 antag conf inactive
COc1cc(/C=C/C(=O)N2CCN(C)CC2)cc(S(=O)(=O)N2CCc3ccccc32)c1OC	none (no result: NPY-Y1 antag, NPY Y2 blocker)
CN(c1nc(-c2ccc(Br)cc2)cs1)C1CCS(=O)(=O)C1 (configuration not stated)	none (no result: NPY Y2 blocker)
N#Cc1c(NCCN)nc(NCc2ccccc2)c2c1CCN(Cc1ccccc1)C2	none (no result: m-calpain inh)
COc1ccc(C2Nc3ccccc3C(=O)N2Cc2ccco2)cc1COc1ccc(F)cc1 (configuration not stated)	NPY Y2 blocker 21.7 | NPY-Y1 antag ct inactive | NPY2 antag conf inactive
CCn1c(=O)cc(SCC(=O)N2CCN(c3ccccn3)CC2)c2ccccc21	none
CCN(CC)C(=O)CSc1nc(-c2cccs2)cc(-c2cccs2)c1C#N	NPY Y2 blocker 18.2 | NPY-Y1 antag ct inactive | NPY2 antag conf inactive
CN(C)CCCSc1nc(-c2ccccc2)nc2c1CCC2	NPY Y2 blocker 21.2 | NPY-Y1 antag ct inactive | NPY2 antag conf 22.9
C/C(CCC(=O)OC[C@H]1O[C@H](C#Cc2ccccc2)C=C[C@@H]1Oc1ccc(C)cc1)=N\O[C@@H](C)CN1CCCCc2nc(C)c(C)cc21	NPY Y2 blocker 21.6 | NPY-Y1 antag ct inactive | NPY2 antag conf inactive
COc1ccc(-n2nc(C(=O)Nc3ccc4c(c3)OCO4)c3ccccc3c2=O)cc1	NPY Y2 blocker 22.9 | NPY-Y1 antag ct inactive | NPY2 antag conf 20.9
O=C(CSc1n[nH]c(-c2ccccc2Br)n1)NCCN1C(=O)CSC1=O	none
C=CCNCc1cccn1-c1sc2c(c1C#N)CCCC2	NPY Y2 blocker 18.0 | NPY-Y1 antag ct inactive | NPY2 antag conf inactive
CC(=O)c1c(C)n(-c2ccccc2)c2ccc(OCC(O)CN3CCOCC3)cc12 (configuration not stated)	none
COc1ccc2cc(-c3[nH]ncc3CN3CCCC3c3nonc3C)ccc2c1 (configuration not stated)	none (no result: NPY Y2 blocker)
CC1=CC(C)(C)N(S(=O)(=O)c2ccc(F)cc2)c2ccc(C)cc21	NPY Y2 blocker 18.6 | NPY-Y1 antag ct inactive | NPY2 antag conf inactive
O=C(O)CCNS(=O)(=O)c1ccc2c(c1)Cc1ccccc1-2	NPY Y2 blocker 27.4 | NPY-Y1 antag ct inactive | NPY2 antag conf inactive
COc1cc(-c2cc(C(=O)Nc3c(Cl)cc(Cl)cc3Cl)c3ccccc3n2)cc(OC)c1OC	NPY Y2 blocker 40.1 | NPY-Y1 antag ct 48.8 | NPY2 antag conf 73.5
COc1ccc(CN(C)C(C)C(=O)Nc2ccc(S(=O)(=O)N3CCCC3)cc2)c(OC)c1OC (configuration not stated)	none (no result: NPY Y2 blocker)
Cc1nc2ccccc2cc1OCc1ccc(Cl)cc1	NPY Y2 blocker 19.2 | NPY-Y1 antag ct 21.5 | NPY2 antag conf 17.2
CC1OC(Nc2cccc3ccccc23)C(O)C(O)C1O (configuration not stated)	none
